Like-named read-outs stand apart in the source and are kept apart here.
How the values were obtained:
MHH-PREB-1 = test: alamarBlue cell proliferation assay; format: cell-based; settings: Homo sapiens
Summary of the method: (§1)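 Leukemia, lymphoma and myeloma lines (from ATCC or DSMZ, grown per supplier instructions, STR-authenticated; GFP-labelled sublines where stated) were incubated with test compound in 96-well flat-bottom plates. Viability was read by alamarBlue conversion, and EC50 was taken from the concentration-response.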

JEKO-1 = test: alamarBlue cell proliferation assay; format: cell-based; settings: Homo sapiens
Summary of the method: as §1

Toledo = test: alamarBlue cell proliferation assay; format: cell-based; settings: Homo sapiens
Summary of the method: (§2)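 Cell lines from ATCC or DSMZ were cultured per supplier's instructions and STR-authenticated. MV-4-11B is a clone of MV-4-11 carrying heterozygous TP53 c.742C>T (p.R248W). Cells were exposed to test compound in 96-well format, and viability was read after incubation with alamarBlue.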

MV-4-11B GFP = test: alamarBlue cell proliferation assay; format: cell-based
Summary of the method: as §1

CCRF-CEM = test: alamarBlue cell proliferation assay; format: cell-based; settings: Homo sapiens
Summary of the method: as §1

DB = test: alamarBlue cell proliferation assay; format: cell-based; settings: Homo sapiens
Summary of the method: as §1

MOLT-3 = test: alamarBlue cell proliferation assay; format: cell-based; settings: Homo sapiens
Summary of the method: as §1

OCI-Ly18 = test: alamarBlue cell proliferation assay; format: cell-based; settings: Homo sapiens
Summary of the method: as §1

TMD8 = test: alamarBlue cell proliferation assay; format: cell-based; settings: Homo sapiens
Summary of the method: as §2

MV-4-11B cells = test: IncuCyte live-cell proliferation and caspase-3/7 apoptosis assay; format: cell-based
HL-60 = test: alamarBlue cell proliferation assay; format: cell-based; settings: Homo sapiens
Summary of the method: as §1

OPM-2 = test: alamarBlue cell proliferation assay; format: cell-based; settings: Homo sapiens
Summary of the method: as §1

MV-4-11B AML cells = test: disseminated AML xenograft efficacy study; format: in vivo, CIEA-NOG mice; settings: MV-4-11B i.v. engrafted
OCI-Ly7 = test: alamarBlue cell proliferation assay; format: cell-based; settings: Homo sapiens
Summary of the method: as §1

MV-4-11B = test: alamarBlue cell proliferation assay; format: cell-based, human; settings: Homo sapiens
Summary of the method: as §2

SU-DHL4 = test: alamarBlue cell proliferation assay; format: cell-based; settings: Homo sapiens, SU-DHL-4
Summary of the method: as §1

NOMO-1 = test: alamarBlue cell proliferation assay; format: cell-based; settings: Homo sapiens
Summary of the method: as §1

MOLP-8 = test: alamarBlue cell proliferation assay; format: cell-based; settings: Homo sapiens
Summary of the method: as §1

[1] = tested on: p-Ser2 POL-II in MV-4-11B cells; test: p-Ser2 POL-II custom MSD assay; format: cell-based; settings: 35 nM BI 894999, 2 h
Summary of the method: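 MV-4-11B cells were treated for 2 h with single agents or their combination. Phospho-Ser2 RNA Pol II was quantified with a custom Meso Scale Discovery multi-array assay.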

THP-1 GFP = test: alamarBlue cell proliferation assay; format: cell-based; settings: Homo sapiens
Summary of the method: as §2

RL = test: alamarBlue cell proliferation assay; format: cell-based; settings: Homo sapiens
Summary of the method: as §1

DOHH-2 = test: alamarBlue cell proliferation assay; format: cell-based; settings: Homo sapiens
Summary of the method: as §1

KG-1 = test: alamarBlue cell proliferation assay; format: cell-based; settings: Homo sapiens
Summary of the method: as §1

SU-DHL2 = test: alamarBlue cell proliferation assay; format: cell-based; settings: Homo sapiens, SU-DHL-2
Summary of the method: as §1

HuT78 = test: alamarBlue cell proliferation assay; format: cell-based; settings: Homo sapiens
Summary of the method: as §1

Pfeiffer = test: alamarBlue cell proliferation assay; format: cell-based; settings: Homo sapiens
Summary of the method: as §1

OCI-AML3 = test: alamarBlue cell proliferation assay; format: cell-based; settings: Homo sapiens, OCI-AML-3
Summary of the method: as §1

NCI-H929 = test: alamarBlue cell proliferation assay; format: cell-based; settings: Homo sapiens
Summary of the method: as §1

AMO-1 = test: alamarBlue cell proliferation assay; format: cell-based; settings: Homo sapiens, AMO1
Summary of the method: as §1

MOLM-13 GFP = test: alamarBlue cell proliferation assay; format: cell-based; settings: Homo sapiens
Summary of the method: as §1

L-363 = test: alamarBlue cell proliferation assay; format: cell-based; settings: Homo sapiens
Summary of the method: as §1

U-2932 = test: alamarBlue cell proliferation assay; format: cell-based; settings: Homo sapiens, U2932
Summary of the method: as §2

MOLT-4 = test: alamarBlue cell proliferation assay; format: cell-based; settings: Homo sapiens
Summary of the method: as §1

MOLM-13 = test: alamarBlue cell proliferation assay; format: cell-based; settings: Homo sapiens
Summary of the method: as §1

HT = test: alamarBlue cell proliferation assay; format: cell-based; settings: Homo sapiens
Summary of the method: as §1

J.RT3-T3.5 = test: alamarBlue cell proliferation assay; format: cell-based; settings: Homo sapiens
Summary of the method: as §1

DERL-2 = test: alamarBlue cell proliferation assay; format: cell-based; settings: T-cell
Summary of the method: as §1

RPMI 8226 = test: alamarBlue cell proliferation assay; format: cell-based; settings: Homo sapiens
Summary of the method: as §1

RI-1 = test: alamarBlue cell proliferation assay; format: cell-based
Summary of the method: as §1

[2] = tested on: MM primary patient samples; test: proliferation of ex vivo-treated primary patient samples; format: cell-based; settings: Homo sapiens
HBL-1 = test: alamarBlue cell proliferation assay; format: cell-based; settings: HBL1
Summary of the method: as §1

THP-1 = test: alamarBlue cell proliferation assay; format: cell-based; settings: Homo sapiens
Summary of the method: as §2

MOLP-8 GFP = test: alamarBlue cell proliferation assay; format: cell-based; settings: Homo sapiens
Summary of the method: as §1

MUTZ-3 = test: alamarBlue cell proliferation assay; format: cell-based
Summary of the method: as §1

Compound: CNc1nc(-c2nc3ccc(N4CCN(C)CC4)cc3n2Cc2ccccc2)cn2c(C)nnc12 [BI 894999]
- EC50 (MHH-PREB-1): 24.4 ± 1.2 nM
- EC50 (JEKO-1): 7.9 ± 2.1 nM
- EC50 (Toledo): 6 ± 1.1 nM
- EC50 (MV-4-11B GFP): 2.9 ± 0.9 nM
- EC50 (CCRF-CEM): 175 ± 58 nM
- EC50 (DB): 11.6 ± 7.6 nM
- EC50 (MOLT-3): 14.4 ± 6.5 nM
- EC50 (OCI-Ly18): 5.6 ± 0.9 nM
- EC50 (TMD8): 9.7 ± 3.7 nM
- effect on proliferation (IncuCyte) (MV-4-11B cells; 10 nM): Significant inhibition of proliferation
- time of peak of apoptosis (Caspase-3/7) after start of treatment (MV-4-11B cells; dose-range 0.05 to 100 nM): around 40 h
- EC50 (HL-60): 2.7 ± 0.1 nM
- EC50 (OPM-2): 8.9 ± 4.7 nM
- survival prolongation (MV-4-11B AML cells; daily oral 2 mg/kg): 29.5 days
- tumor growth inhibition (TGI) (MV-4-11B AML cells; daily oral 2 mg/kg): 96%
- survival prolongation (MV-4-11B AML cells; daily oral 4 mg/kg): 52 days
- tumor growth inhibition (TGI) (MV-4-11B AML cells; daily oral 4 mg/kg): 99%
- EC50 (OCI-Ly7): 14.2 ± 6.4 nM
- EC50 (MV-4-11B): 6.8 ± 4 nM
- EC50 (MV-4-11B; read-out: anti-proliferative EC50): 10 nM
- EC50 (SU-DHL4): 13.3 ± 4.5 nM
- EC50 (NOMO-1): 5.7 ± 4.1 nM
- EC50 (MOLP-8): 5.3 ± 2.8 nM
- p-Ser2 POL-II levels [1]: ~ 86 % of control
- EC50 (THP-1 GFP): 4.1 ± 2 nM
- EC50 (RL): 18.2 ± 10 nM
- EC50 (DOHH-2): 6.2 ± 0.8 nM
- EC50 (KG-1): 6.2 ± 2.2 nM
- EC50 (SU-DHL2): 10.7 ± 3.2 nM
- EC50 (HuT78): 7.1 ± 3.7 nM
- EC50 (Pfeiffer): 10.7 ± 2.7 nM
- EC50 (OCI-AML3): 2.3 ± 0.5 nM
- EC50 (NCI-H929): 3.6 ± 2 nM
- EC50 (AMO-1): 28 ± 15 nM
- EC50 (MOLM-13 GFP): 14.3 nM
- EC50 (L-363): 13.7 ± 6.2 nM
- EC50 (U-2932): 4.3 ± 2.1 nM
- EC50 (MOLT-4): 40.7 ± 28.7 nM
- EC50 (MOLM-13): 12.8 ± 3.4 nM
- EC50 (HT): 11.6 ± 8.1 nM
- EC50 (J.RT3-T3.5): 11 ± 4 nM
- EC50 (DERL-2): 10.6 ± 9.5 nM
- EC50 (RPMI 8226): 25 ± 9 nM
- EC50 (RI-1): 6.2 ± 1.9 nM
- EC50 ([2]; read-out: BI 894999 EC50, MM Patient 1): 52 nM
- EC50 ([2]; read-out: BI 894999 EC50, MM Patient 2): 15 nM
- EC50 ([2]; read-out: BI 894999 EC50, MM Patient 3): 7 nM
- EC50 ([2]; read-out: BI 894999 EC50, MM Patient 4): > 2000 nM
- EC50 ([2]; read-out: BI 894999 EC50, MM Patient 5): 500 nM
- EC50 ([2]; read-out: BI 894999 EC50, MM Patient 6): 421 nM
- EC50 ([2]; read-out: BI 894999 EC50, MM Patient 7): 54 nM
- EC50 ([2]; read-out: BI 894999 EC50, MM Patient 8): 3 nM
- EC50 ([2]; read-out: BI 894999 EC50, MM Patient 9): 21 nM
- EC50 ([2]; read-out: BI 894999 EC50, MM Patient 10): 1 nM
- EC50 ([2]; read-out: BI 894999 EC50, MM Patient 11): 57 nM
- EC50 ([2]; read-out: BI 894999 EC50, MM Patient 12): 1360 nM
- EC50 ([2]; read-out: BI 894999 EC50, MM Patient 13): 2 nM
- EC50 ([2]; read-out: BI 894999 EC50, MM Patient 14): 275 nM
- EC50 ([2]; read-out: BI 894999 EC50, MM Patient 15): 352 nM
- EC50 (HBL-1): 7.1 ± 5.2 nM
- EC50 (THP-1): 6.3 ± 2.9 nM
- EC50 (MOLP-8 GFP): 21.5 ± 10.8 nM
- EC50 (MUTZ-3): 12.8 ± 11.2 nM

Source: PMC5955861 (Oncogene, 2018)
